In ChEMBL document CHEMBL2021842, “COMPARE analysis of the toxicity of an iminoquinone derivative of the imidazo[5,4-f]benzimidazoles with NAD(P)H:quinone oxidoreductase 1 (NQO1) activity and computational docking of quinones as NQO1 substrates” (Bioorg Med Chem, 2012):

Assays:
Type in all cases: functional
Conditions in all cases: read-out: Activity
NCI-H226 = experiment: Growth inhibition of human NCI-H226 cells assessed as cell growth at 10 uM relative to untreated control
Outline: (§1)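 First stage of the NCI DTP 60 human tumour cell-line screen. Cells were exposed to a single dose of 10 µM. Output is reported as growth % relative to control.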

SF-295 = experiment: Growth inhibition of human SF295 cells assessed as cell growth at 10 uM relative to untreated control; outline: as §1
Malme-3M = experiment: Growth inhibition of human MALME-3M cells assessed as cell growth at 10 uM relative to untreated control
Outline: (§2)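 NCI DTP 60-cell-line screen, first stage: a single 10 µM dose of compound given to the human tumour panel. Result reported as percent growth relative to control, on a mean growth graph.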

HT-29 = experiment: Growth inhibition of human HT-29 cells assessed as cell growth at 10 uM relative to untreated control; outline: as §2
MDA-MB-435 = experiment: Growth inhibition of human MDA-MB-435 cells assessed as cell growth at 10 uM relative to untreated control; outline: as §1
DU-145 = experiment: Growth inhibition of human DU145 cells assessed as cell growth at 10 uM relative to untreated control; outline: as §2
RXF 393 = experiment: Growth inhibition of human RXF393 cells assessed as cell growth at 10 uM relative to untreated control; outline: as §1
MDA-MB-468 = experiment: Growth inhibition of human MDA-MB-468 cells assessed as cell growth at 10 uM relative to untreated control; outline: as §1
NCI-H460 = experiment: Growth inhibition of human NCI-H460 cells assessed as cell growth at 10 uM relative to untreated control; outline: as §1
M14 = experiment: Growth inhibition of human M14 cells assessed as cell growth at 10 uM relative to untreated control; outline: as §2
HOP-62 = experiment: Growth inhibition of human HOP62 cells assessed as cell growth at 10 uM relative to untreated control; outline: as §2
SW-620 = experiment: Growth inhibition of human SW620 cells assessed as cell growth at 10 uM relative to untreated control
Outline: (§3)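 This is the first stage of the NCI DTP 60-human-tumour-cell-line screen, covering nine tissue types. Cells receive a single dose of the test compound, and the output is reported as mean growth %.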

SK-MEL-2 = experiment: Growth inhibition of human SK-MEL-2 cells assessed as cell growth at 10 uM relative to untreated control; outline: as §1
OVCAR-3 = experiment: Growth inhibition of human OVCAR3 cells assessed as cell growth at 10 uM relative to untreated control; outline: as §1
A498 = experiment: Growth inhibition of human A498 cells assessed as cell growth at 10 uM relative to untreated control; outline: as §2
HL-60(TB) = experiment: Growth inhibition of human HL-60(TB) cells assessed as cell growth at 10 uM relative to untreated control
Outline: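 NCI DTP NCI-60 screen, first stage: a single dose applied to 60 human tumour cell lines from nine tissue types. Output is reported as growth %.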

NCI-H522 = experiment: Growth inhibition of human NCI-H522 cells assessed as cell growth at 10 uM relative to untreated control; outline: as §1
SNB-75 = experiment: Growth inhibition of human SNB75 cells assessed as cell growth at 10 uM relative to untreated control; outline: as §3
SF-539 = experiment: Growth inhibition of human SF539 cells assessed as cell growth at 10 uM relative to untreated control; outline: as §1
MCF7 = experiment: Growth inhibition of human MCF7 cells assessed as cell growth at 10 uM relative to untreated control; outline: as §1
HCC 2998 = experiment: Growth inhibition of human HCC2998 cells assessed as cell growth at 10 uM relative to untreated control; outline: as §2
786-0 = experiment: Growth inhibition of human 786-0 cells assessed as cell growth at 10 uM relative to untreated control; outline: as §2
MDA-MB-231 = experiment: Growth inhibition of human MDA-MB-231 cells assessed as cell growth at 10 uM relative to untreated control; outline: as §1
SK-OV-3 = experiment: Growth inhibition of human SKOV3 cells assessed as cell growth at 10 uM relative to untreated control; outline: as §1
SN12C = experiment: Growth inhibition of human SN12C cells assessed as cell growth at 10 uM relative to untreated control; outline: as §3
UO-31 = experiment: Growth inhibition of human UO31 cells assessed as cell growth at 10 uM relative to untreated control; outline: as §3
NCI/ADR-RES = experiment: Growth inhibition of human NCI/ADR-RES cells assessed as cell growth at 10 uM relative to untreated control; outline: as §1
IGROV-1 = experiment: Growth inhibition of human IGROV1 cells assessed as cell growth at 10 uM relative to untreated control; outline: as §2
EKVX = experiment: Growth inhibition of human EKVX cells assessed as cell growth at 10 uM relative to untreated control; outline: as §2
HOP-92 = experiment: Growth inhibition of human HOP92 cells assessed as cell growth at 10 uM relative to untreated control; outline: as §2
SK-MEL-5 = experiment: Growth inhibition of human SK-MEL-5 cells assessed as cell growth at 10 uM relative to untreated control; outline: as §1
ACHN = experiment: Growth inhibition of human ACHN cells assessed as cell growth at 10 uM relative to untreated control; outline: as §2
CAKI-1 = experiment: Growth inhibition of human Caki1 cells assessed as cell growth at 10 uM relative to untreated control; outline: as §2
SNB-19 = experiment: Growth inhibition of human SNB19 cells assessed as cell growth at 10 uM relative to untreated control; outline: as §3
SF-268 = experiment: Growth inhibition of human SF268 cells assessed as cell growth at 10 uM relative to untreated control; outline: as §1
T47D = experiment: Growth inhibition of human T47D cells assessed as cell growth at 10 uM relative to untreated control; outline: as §3
OVCAR-5 = experiment: Growth inhibition of human OVCAR5 cells assessed as cell growth at 10 uM relative to untreated control; outline: as §1
SR = experiment: Growth inhibition of human SR cells assessed as cell growth at 10 uM relative to untreated control; outline: as §3
[1] = Growth inhibition of human Hs 578T cells assessed as cell growth at 10 uM relative to untreated control; outline: as §2
K562 = experiment: Growth inhibition of human K562 cells assessed as cell growth at 10 uM relative to untreated control; outline: as §2
UACC-62 = experiment: Growth inhibition of human UACC62 cells assessed as cell growth at 10 uM relative to untreated control; outline: as §3
NCI-H23 = experiment: Growth inhibition of human NCI-H23 cells assessed as cell growth at 10 uM relative to untreated control; outline: as §1
TK-10 = experiment: Growth inhibition of human TK10 cells assessed as cell growth at 10 uM relative to untreated control; outline: as §3
LOX IMVI = experiment: Growth inhibition of human LOXIMVI cells assessed as cell growth at 10 uM relative to untreated control; outline: as §2
KM12 = experiment: Growth inhibition of human KM12 cells assessed as cell growth at 10 uM relative to untreated control; outline: as §2
[2] = Growth inhibition of human […] cells assessed as cell growth at 10 uM relative to untreated control; outline: as §1
HCT-15 = experiment: Growth inhibition of human HCT15 cells assessed as cell growth at 10 uM relative to untreated control; outline: as §2
MOLT-4 = experiment: Growth inhibition of human MOLT4 cells assessed as cell growth at 10 uM relative to untreated control; outline: as §1
PC-3 = experiment: Growth inhibition of human PC3 cells assessed as cell growth at 10 uM relative to untreated control; outline: as §1
CCRF-CEM = experiment: Growth inhibition of human CCRF-CEM cells assessed as cell growth at 10 uM relative to untreated control; outline: as §2
HCT-116 = experiment: Growth inhibition of human HCT116 cells assessed as cell growth at 10 uM relative to untreated control; outline: as §2
BT-549 = experiment: Growth inhibition of human BT549 cells assessed as cell growth at 10 uM relative to untreated control; outline: as §2
SK-MEL-28 = experiment: Growth inhibition of human SK-MEL-28 cells assessed as cell growth at 10 uM relative to untreated control; outline: as §1
NCI-H322M = experiment: Growth inhibition of human NCI-H322M cells assessed as cell growth at 10 uM relative to untreated control; outline: as §1

SMILES: N=C1c2nc3n(c2C(=O)c2nc4n(c21)CCCCC4)CCCCC3
- growth at 10 µM (NCI-H226): 98.2%
- growth at 10 µM (SF-295): 93.8%
- growth at 10 µM (Malme-3M): 103%
- growth at 10 µM (HT-29): 106%
- growth at 10 µM (MDA-MB-435): 111%
- growth at 10 µM (DU-145): 113%
- growth at 10 µM (RXF 393): 102%
- growth at 10 µM (MDA-MB-468): 99.8%
- growth at 10 µM (NCI-H460): 92.6%
- growth at 10 µM (M14): 108%
- growth at 10 µM (HOP-62): 122%
- growth at 10 µM (SW-620): 105%
- growth at 10 µM (SK-MEL-2): 118%
- growth at 10 µM (OVCAR-3): 111%
- growth at 10 µM (A498): 91.6%
- growth at 10 µM (HL-60(TB)): 103%
- growth at 10 µM (NCI-H522): 90.9%
- growth at 10 µM (SNB-75): 105%
- growth at 10 µM (SF-539): 105%
- growth at 10 µM (MCF7): 94.5%
- growth at 10 µM (HCC 2998): 112%
- growth at 10 µM (786-0): 120%
- growth at 10 µM (MDA-MB-231): 117%
- growth at 10 µM (SK-OV-3): 107%
- growth at 10 µM (SN12C): 106%
- growth at 10 µM (UO-31): 83.7%
- growth at 10 µM (NCI/ADR-RES): 110%
- growth at 10 µM (IGROV-1): 130%
- growth at 10 µM (EKVX): 103%
- growth at 10 µM (HOP-92): 126%
- growth at 10 µM (SK-MEL-5): 88.7%
- growth at 10 µM (ACHN): 105%
- growth at 10 µM (CAKI-1): 95.1%
- growth at 10 µM (SNB-19): 113%
- growth at 10 µM (SF-268): 108%
- growth at 10 µM (T47D): 116%
- growth at 10 µM (OVCAR-5): 123%
- growth at 10 µM (SR): 91.8%
- growth at 10 µM [1]: 112%
- growth at 10 µM (K562): 102%
- growth at 10 µM (UACC-62): 110%
- growth at 10 µM (NCI-H23): 97.3%
- growth at 10 µM (TK-10): 142%
- growth at 10 µM (LOX IMVI): 92%
- growth at 10 µM (KM12): 106%
- growth at 10 µM [2]: 99.1%
- growth at 10 µM (HCT-15): 109%
- growth at 10 µM (MOLT-4): 93.7%
- growth at 10 µM (PC-3): 113%
- growth at 10 µM (CCRF-CEM): 104%
- growth at 10 µM (HCT-116): 107%
- growth at 10 µM (BT-549): 110%
- growth at 10 µM (SK-MEL-28): 118%
- growth at 10 µM (NCI-H322M): 110%
